We go through one substance from PMC11437091 (Scientific Reports, 2024).

Assay [1] has as its system subcutaneous MDA-MB-231-luc tumor. As to the kind of experiment: NIRF imaging, subcutaneous tumor model mice. The class given is in vivo. Summed up: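 Female BALB/c-nude mice, 6 weeks old, received 1 × 10^6 MDA-MB-231-luc cells s.c. in PBS with 30% matrigel. The Cy5-labelled test compound (1 µmol) was injected i.v. via tail vein. IVIS whole-body imaging at 48 h used excitation 640 nm and emission 680 nm. Luminescence was read from 10 min after i.p. luciferin 150 mg/kg. Organs and tumour were imaged ex vivo after euthanasia, with semiquantitative fluorescence intensity, n = 3.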

Assay [2] relates to EDB-FN in MDA-MB-231 cells. As to the kind of experiment: confocal immunofluorescence colocalization with EDB-FN. Format: cell-based. As to conditions: confocal microscopy, 1 µM, 37 °C, 2 h. The method in brief: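 MDA-MB-231 cells were seeded at 1 × 10^5 cells/ml in confocal dishes. They were incubated with 1 µM Cy5-labelled test compound for 2 h at 37 °C, washed six times with PBST, and fixed in 4% paraformaldehyde. Permeabilization used 0.25% Triton X-100 and blocking used 5% BSA for 30 min. Anti-EDB-FN mAb (1:1000) was applied overnight at 4 °C. Alexa Fluor 488 anti-rabbit (4 µg/mL) was applied 1 h at RT. Nuclei were stained with DAPI and imaged by confocal microscopy.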

For a further assay, the system named is MDA-MB-231 cells. As to the kind of experiment: flow cytometry binding of EDBp-Cy5 to cells. As to conditions: 1 µM, 37 °C, 60 min. Format: cell-based. The method in brief: (§1)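 Cells were grown in DMEM with 10% FBS at 37 °C and 5% CO2, then seeded at 1 × 10^6 cells/ml in 6-well plates. They were stained with 1 µM Cy5-labelled test compound, or a Cy5-labelled cyclic control peptide, for 60 min at 37 °C. Cells were washed three times with PBS and analysed by flow cytometry for Cy5 signal.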

In another assay the test system is EMT6 cells. The experiment in a line: flow cytometry binding of EDBp-Cy5 to cells. Format: cell-based. As to conditions: 1 µM, 37 °C, 60 min. The method in brief:
as §1

For a further assay, the system named is MCF7 cells. As to the kind of experiment: flow cytometry binding of EDBp-Cy5 to cells. The class given is cell-based. The settings on record: 1 µM, 37 °C, 60 min. The method in brief: as §1

Regarding AVRTSAD-PEG4-K-Cy5 [EDBp-Cy5], the “enrichment in subcutaneous tumor (NIRF imaging)” value in assay [1] (48 h after i.v. injection of 1 µmol, whole-body imaging) is “significantly enriched”. Also, the “ex vivo distribution in main organs and tumor (NIRF)” value in assay [1] (48 h after injection, organs collected, n = 3) is “observed mainly in the kidney and subcutaneous tumor”. The “colocalization with EDB-FN” value in assay [2] is “colocalized with EDB-FN”. Also, the cell binding ability entry in the assay with MDA-MB-231 cells is recorded as “high”; with EMT6 cells, “moderate”; with MCF7 cells, “moderate”.
